Measurements taken from the EternaBench riboswitch data.

System: MS2 coat protein
Experiment: apparent Kd, MS2 coat protein; higher = weaker binding; RNA-MaP array; FMN 200 µM where present
Outline: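 The apparent Kd is the median of filtered binding-curve fits, one per cluster, to green signal normalised to red-channel RNA signal and control-cluster median Fmax. The clusters were on Illumina sequencing chips, and stalled E. coli RNA polymerase had transcribed the designs on them. Titration used SNAP-549-labelled MS2 coat protein from 0.7 or 1.5 nM, doubling to 3 µM, without and then with constant ligand, in 100 mM Tris-HCl pH 7.5, 80 mM KCl, 4 mM MgCl2, BSA, DTT, yeast tRNA and Tween-20.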

[1] = designed as: OFF switch for flavin mononucleotide, no ligand
[2] = ligand present: flavin mononucleotide, designed as: OFF switch for flavin mononucleotide
[3] = designed as: ON switch for flavin mononucleotide, no ligand
[4] = ligand present: flavin mononucleotide, designed as: ON switch for flavin mononucleotide

GUCAGCUCGUCAGGAUAUACAUGAUAGAUCGAUUAAUUAAUUAAUUUAACAUGAGGAUCACCCAUGUAGAAGGGACGAGCUGAC
apparent Kd [1]: 0.0801 µM
apparent Kd [2]: 0.0719 µM

ACAUUGCGAGGAUAUACAUGAGGAUCACCCAUGUGGUAGCAGAUACGGUAGGGCUAGUGUAGAAGGUGUCAUGG
apparent Kd [1]: 0.112 µM
apparent Kd [2]: 0.0963 µM

CGCUACAUGAGGAUCACCCAUGUACUAACUUGCACGUGAACGAGAAGGCCACAGCAACCCUGCGUGGAGGAUAUCGUGGUGCCA
apparent Kd [3]: 0.00849 µM
apparent Kd [4]: 0.00748 µM

GCAGCGUAUGUAGGAUAUCGGUCAGUUUCUGAUCGAGAAGGACAUGAGGAUCACCCAUGUAAAUUACCGACAUUGUCGGGCUGC
apparent Kd [1]: 0.0065 µM
apparent Kd [2]: 0.00825 µM

GUAGCUAUCGCAGGAUAUCCUCAGGCGAAAGCCACAUGAGGAUCACCCAUGUAAAUAAAGUAUUUGGAGAAGGGCGAUAGCUAC
apparent Kd [3]: 0.71 µM
apparent Kd [4]: 0.0361 µM

UAAGAGUGAGGAUAUACGUCGCUGGACCGGAUGGACGCAUGACAUGAGGAUCACCCAUGUAGAAGGCACAAAAC
apparent Kd [1]: 0.0203 µM
apparent Kd [2]: 0.0255 µM

GGAUAGGACAGAGGAUAUACGUGCUGGAGAUACUAGCAAAAUUUCCUCACAUGAGGAUCACCCAUGUAGAAGGCUGUCCUAUCG
apparent Kd [1]: 0.0326 µM
apparent Kd [2]: 0.478 µM

UGUUGUAUUACAGGAUAUCUAGGAUUUUUAUUUAGAGAAGGGUAUUCACAUGAGGAUCACCCAUGUAUAUACGAGGAAGUUGUG
apparent Kd [3]: 0.0402 µM
apparent Kd [4]: 0.0413 µM

AGAUAACACCAGAAGGACAUGAGGAUCACCCAUGUAGGAUAUGGGCAUCACUCGAGAAAGAAAAGACCAAGUGGACACGCGGUC
apparent Kd [3]: 0.117 µM
apparent Kd [4]: 0.0107 µM

GGAUAGGACAGAGGAUAUACGUGAUAGAGAUACUAGCAAAAUUUCCUCACAUGAGGAUCACCCAUGUAGAAGGCUGUCCUAUCG
apparent Kd [1]: 0.31 µM
apparent Kd [2]: 0.115 µM

UUAUAUAGGUAGGAUAUCGAUAUUAAUUAUUAUCGAGAAGGGUCUACAUGAGGAUCACCCAUGUUAGCAUGUAU
apparent Kd [1]: 0.0289 µM
apparent Kd [2]: 0.0329 µM

GAGUAGUAAGGAUAUGUCUCUGGUGGCUACGGUCACUAGAGGCAGAAGGUACAUGAGGAUCACCCAUGUUUUUU
apparent Kd [1]: 0.0172 µM
apparent Kd [2]: 0.0193 µM

UCGCGGGUGCAGAAGGGAUAGGCCUAUUGUCGUGGAGUCUAAACUUAACAUGAGGAUCACCCAUGUCAGGAUAUGCCCACGCGA
apparent Kd [1]: 0.00917 µM
apparent Kd [2]: 0.0102 µM

UUUAUUUAGGCAGGAUAUACAUGUAUAUAUAUUUCUUUAUAUCUUAUUACAUGAGGAUCACCCAUGUAGAAGGGCCUUCUUAUA
apparent Kd [1]: 0.0267 µM
apparent Kd [2]: 0.0306 µM

GAGUAGUUAAAAGGAUAUUGAUUAUUGUAGGAUCAAGAAGGUUUUAACAUGAGGAUCACCCAUGUAGGACUAUAAAUGUGAAAA
apparent Kd [3]: 0.0175 µM
apparent Kd [4]: 0.015 µM

AUCUGCUCGUCAGGAUAUACGUCACUGCGUCAGCAGUGUGGUAAGAUCACAUGAGGAUCACCCAUGUAGAAGGGACGAGCUGAU
apparent Kd [1]: 0.0129 µM
apparent Kd [2]: 0.268 µM

AAGUUUAACGAAGGAUAUGGUUACAUGAGGAUCACCCAUGUAAUGGUUGUGAUAUUGAUUAAGUUCCAGAAGGUCGUAUACAUA
apparent Kd [1]: 0.109 µM
apparent Kd [2]: 0.301 µM

CCCAUGUUAGGAUAUAUGGAAGGGCGCACGUGCACCCUAAGGUAGAAGGGACAUGAGGAUCACCCAUGUAAUAA
apparent Kd [1]: 0.152 µM
apparent Kd [2]: 0.228 µM

GUGAAACAUGAGGAUCACCCAUGUCAGGAUAUGAUACUAUGUACUUCGGUACAUAGUAUCAGAAGGGACAGUGA
apparent Kd [1]: 0.0779 µM
apparent Kd [2]: 0.101 µM

GGUCCAUCAUGAGGAUAUGGCACCUUAUUGGUGCCAGAAGGCAUGUCUAUAGACAUGAGGAUCACCCAUGUAAUAAAGUGGACC
apparent Kd [3]: 0.921 µM
apparent Kd [4]: 0.0493 µM

GAUUCACAUGAGGAUCACCCAUGUCGUUUUAUGGGAGGAUAUACGUGGACCGUAGUCCGCGUAGAAGGCCUAAUUG
apparent Kd [3]: 0.102 µM
apparent Kd [4]: 0.0304 µM

CCUGCCAGGACAGGAUAUCUGAGCUGGGACAUGUCUUUUAAGGACAUGAGGAUCACCCAUGUUCAAGAGAAGGGUCAAGGGCGU
apparent Kd [1]: 0.401 µM
apparent Kd [2]: 0.21 µM

CCUAGUUGGUAAGGAUAUCCUACACUAUUCUGACCCGUGCAAGCUACAUGAGGAUCACCCAUGUGGGAGAAGGUGCGUCAACGC
apparent Kd [1]: 0.0138 µM
apparent Kd [2]: 0.0152 µM

UAAAAGACUAGCUUUGGUAAGAUCACAUGAGGAUCACCCAUGUAGGAUAUGAGCAGAAAAUCUGCUCAGAAGGACAUGCUAGUC
apparent Kd [1]: 0.0162 µM
apparent Kd [2]: 0.156 µM

GUGUACUGAGGAUAUACAUGAGGAUCACCCAUGUGAAUAAGAUAGAAUAAGAUAAAGUGUAGAAGGCAGAGUGU
apparent Kd [1]: 0.0408 µM
apparent Kd [2]: 0.0354 µM

UGAGGACAUGAGGAUCACCCAUGUAAGGAUAUGCGGAGAGAUUGGAGAGGUCGAGGAGGCAGAAGGUACAGGAC
apparent Kd [1]: 0.143 µM
apparent Kd [2]: 0.0747 µM

AUGGACGUCGUAGGAUAUGUAGGAUUCUCGUACAUGAGGAUCACCCAUGUUGACGUCGAGGACGGACAGAAGGGCGGUGUCUAU
apparent Kd [3]: 0.0646 µM
apparent Kd [4]: 0.00938 µM

CGAACUCCGUAGAAGGGUGACAUGAGGAUCACCCAUGUGCGAGCGGAGGGAGUCAGCGGCUCGCCACAGGAUAUACGGAGCACG
apparent Kd [3]: 0.0494 µM
apparent Kd [4]: 0.107 µM

UUUUUCUCAGGAUAUACAUGAGGAUCACCCAUGUAUAUUAGUGAUAAUACAUGGGAAUGUAGAAGGGAGCUCAU
apparent Kd [1]: 0.164 µM
apparent Kd [2]: 0.123 µM

CAGAUCGGCUAGGAUAUCCAUGGUAUGUUACGAGGAGAAGGAGUCACAUGAGGAUCACCCAUGUCUCAUACUGA
apparent Kd [1]: 0.0247 µM
apparent Kd [2]: 0.0318 µM

GGAUGACAAAGUCAUCCAUUACGAACAUGAGGAUCACCCAUGUAGGAUAUGCAACUCAAAGAGUUGCAGAAGGACAUGUGUCUU
apparent Kd [1]: 0.0296 µM
apparent Kd [2]: 0.146 µM

AGUUGAAAUACAGGAUAUAUAUUAUUUUUAUUUAUAGAAGGGUAAUCACAUGAGGAUCACCCAUGUAUAUACGAGGAAGAAGAG
apparent Kd [3]: 0.292 µM
apparent Kd [4]: 0.263 µM

AGGAUAGGAAACUUUGUCCAUUGUACAGAAGGCCAACAUGAGGAUCACCCAUGUAAGAAAAGGAUGGAGGAUAUGUAUAGGGCC
apparent Kd [3]: 0.0258 µM
apparent Kd [4]: 0.0123 µM

CAGGUAGACUGAGGAUAUACACAAAACAGCUAGUCUAUCUAGCUGCUCACAUGAGGAUCACCCAUGUAGAAGGCAGUCUGCCUG
apparent Kd [1]: 0.0184 µM
apparent Kd [2]: 0.0378 µM

GUCGAAGCCGUACUGGUCGACGGUCAGGAUAUACAUGAGGAUCACCCAUGUGCUAUUGAUACUAUGUAGAAGGGACCCACCGCA
apparent Kd [1]: 0.0133 µM
apparent Kd [2]: 0.019 µM

CUCAUGUGAGGAUAUCAGUAGUAAAAAAAUAAAAUUACUACUGAGAAGGCACAUGAGGAUCACCCAUGUGUCUU
apparent Kd [1]: 0.0163 µM
apparent Kd [2]: 0.0317 µM

CAGCGCUGUCGAGAGGAUAUGCGGUGAUGGACAUGAGGAUCACCCAUGUUAGCGGUAGCAUUACGGUAGAAGGCUCUACAGCUGC
apparent Kd [3]: 0.031 µM
apparent Kd [4]: 0.0132 µM

AAGGUGAGAGGAUAUACAUGAGGAUCACCCAUGUGUCGGCCCUCCACAUAUGCCUUGUGUAGAAGGCUCCCGAG
apparent Kd [1]: 0.0146 µM
apparent Kd [2]: 0.0223 µM

GCCGGGUAGGCAGGAUAUCCUCGCGCAAACACAUGAGGAUCACCCAUGUACACAAAACGUGAUAUGGAGAAGGGCCAACCCACG
apparent Kd [3]: 0.0241 µM
apparent Kd [4]: 0.0058 µM

GGGUAUAAACCCGUCUCCGCUCAACCAGAAGGGCACGAUAAUAUUACAUGAGGAUCACCCAUGUUGCAGGAUAUGGUGAGCCUC
apparent Kd [3]: 0.363 µM
apparent Kd [4]: 0.0669 µM

UUUCUACAUGAGGAUCACCCAUGUCAACAAAGUCGAGGAUAUGGGCAUAUUAUCUUAUUUCCAGAAGGCGAUUUCU
apparent Kd [3]: 0.145 µM
apparent Kd [4]: 0.0295 µM

UCCUUGUCCUGAGGAUAUCCGAGGUUCCCAAAAGGAGAAGGCAGGACAUGAGGAUCACCCAUGUACCCAGAAAACGUGCAGAGU
apparent Kd [1]: 0.122 µM
apparent Kd [2]: 0.025 µM

CGCUCAAUUCAGAAGGAUAGAAUCAGAAGGCGUAACAUGAGGAUCACCCAUGUAUAGAAGUGUAACGAGGAUAUGAAUUGAGCG
apparent Kd [1]: 0.0115 µM
apparent Kd [2]: 0.0102 µM

CCUUGAUAAUAUCUUCACAUGAGGAUCACCCAUGUCGCUCGACAGGAUAUAUUUGAUUUGUUUAAGUAGAAGGGUCGCAGAUUC
apparent Kd [3]: 0.123 µM
apparent Kd [4]: 0.111 µM

AACACGCUAACAAGCGACAUGAGGAUCACCCAUGUAAGGACACAGGAUAUCCGGAGUCAUAGGCCGGAGAAGGGUGAUCCUACC
apparent Kd [3]: 0.0334 µM
apparent Kd [4]: 0.0197 µM

UGUACUCAAAGAGUACCAAUACGAACAUGAGGAUCACCCAUGUAGGAUAUGCUACUCAAAGAGUAGCAGAAGGACAUGUGCCUA
apparent Kd [1]: 0.019 µM
apparent Kd [2]: 0.0763 µM

CUUGUUUAUGUGAGGAUAUACUGUUAGUAUAGUUUGUAGAAGGUACAUGAGGAUCACCCAUGUUUAUUACUCUU
apparent Kd [1]: 0.0137 µM
apparent Kd [2]: 0.0138 µM

AAACAGGGAGGAUAUACAUAGAUCGUCUAACCUAAUUGGUCACAUGAGGAUCACCCAUGUAGAAGGCCCUUAGG
apparent Kd [1]: 0.0246 µM
apparent Kd [2]: 0.144 µM
